Measured values: PMC12679438 (RSC Advances, 2025)
“Also recorded” adds a separate entry of the source. Where two headings read alike, the source gives them in different places.

Assays:
A549 = test: MTS cytotoxicity assay, 72 h, A549; assay type: cell-based, human; conditions: read-out: IC50 A549
Method in brief: (§1)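 Human lines were kept at 37 °C, 5% CO2 in recommended medium plus 10% FCS, penicillin–streptomycin, 2 mM glutamine, 1 mM bicarbonate, 1 mM pyruvate and 20 mM HEPES, and were mycoplasma-tested biweekly. Cells were exposed to test compound for 72 h on a robotic screening platform, then read by MTS. DMSO-treated cells were the negative control. IC50 came from dose–response curves, mean of ≥6 replicates.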

HCT116 = test: MTS cytotoxicity assay, 72 h, HCT116; assay type: cell-based, human; conditions: read-out: IC50 HCT116
Method in brief: as §1

HCT116-p53 = test: MTS cytotoxicity assay, 72 h, HCT116-p53; assay type: cell-based, human
Method in brief: as §1

U2OS = test: MTS cytotoxicity assay, 72 h, U2OS; assay type: cell-based, human
Method in brief: as §1

RAMOS = test: MTS cytotoxicity assay, 72 h, RAMOS; assay type: cell-based, human
Method in brief: as §1

K562 = test: MTS cytotoxicity assay, 72 h, K562; assay type: cell-based, human; conditions: read-out: IC50 K562
Method in brief: as §1

Jurkat = test: MTS cytotoxicity assay, 72 h, Jurkat; assay type: cell-based, human
Method in brief: as §1

CCRF-CEM = test: MTS cytotoxicity assay, 72 h, CCRF-CEM; assay type: cell-based, human
Method in brief: as §1

BJ = test: MTS cytotoxicity assay, 72 h, BJ fibroblasts; assay type: cell-based, human
Method in brief: as §1

MRC-5 = test: MTS cytotoxicity assay, 72 h, MRC-5 fibroblasts; assay type: cell-based, human; conditions: read-out: IC50 MRC-5
Method in brief: as §1

Recombinant BTK = Recombinant BTK (Homo sapiens, UniProt Q06187); test: In vitro biochemical kinase assay
Chain of Recombinant BTK (Q06187 whole entry): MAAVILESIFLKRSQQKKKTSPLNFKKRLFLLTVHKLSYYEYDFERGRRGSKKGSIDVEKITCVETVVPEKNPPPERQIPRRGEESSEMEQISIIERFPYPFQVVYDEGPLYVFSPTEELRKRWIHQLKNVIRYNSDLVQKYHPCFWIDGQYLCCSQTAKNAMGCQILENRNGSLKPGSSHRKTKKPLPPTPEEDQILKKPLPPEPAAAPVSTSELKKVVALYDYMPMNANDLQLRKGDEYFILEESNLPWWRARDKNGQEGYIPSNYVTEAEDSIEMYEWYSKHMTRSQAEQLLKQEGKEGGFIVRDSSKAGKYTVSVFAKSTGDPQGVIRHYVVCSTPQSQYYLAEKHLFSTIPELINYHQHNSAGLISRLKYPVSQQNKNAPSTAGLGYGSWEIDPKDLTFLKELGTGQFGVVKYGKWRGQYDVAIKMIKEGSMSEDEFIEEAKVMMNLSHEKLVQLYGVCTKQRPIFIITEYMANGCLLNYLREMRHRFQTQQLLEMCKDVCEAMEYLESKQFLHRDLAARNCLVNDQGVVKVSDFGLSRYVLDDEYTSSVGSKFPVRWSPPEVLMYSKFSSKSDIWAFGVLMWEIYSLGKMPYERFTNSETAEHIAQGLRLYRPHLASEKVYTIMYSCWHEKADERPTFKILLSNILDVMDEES

malignant T-cell lines = conditions: cited from earlier work
Recombinant ITK = molecular target: T1, Recombinant ITK (Homo sapiens, UniProt Q08881); test: In vitro biochemical kinase assay
T1 sequence (Q08881 1-620): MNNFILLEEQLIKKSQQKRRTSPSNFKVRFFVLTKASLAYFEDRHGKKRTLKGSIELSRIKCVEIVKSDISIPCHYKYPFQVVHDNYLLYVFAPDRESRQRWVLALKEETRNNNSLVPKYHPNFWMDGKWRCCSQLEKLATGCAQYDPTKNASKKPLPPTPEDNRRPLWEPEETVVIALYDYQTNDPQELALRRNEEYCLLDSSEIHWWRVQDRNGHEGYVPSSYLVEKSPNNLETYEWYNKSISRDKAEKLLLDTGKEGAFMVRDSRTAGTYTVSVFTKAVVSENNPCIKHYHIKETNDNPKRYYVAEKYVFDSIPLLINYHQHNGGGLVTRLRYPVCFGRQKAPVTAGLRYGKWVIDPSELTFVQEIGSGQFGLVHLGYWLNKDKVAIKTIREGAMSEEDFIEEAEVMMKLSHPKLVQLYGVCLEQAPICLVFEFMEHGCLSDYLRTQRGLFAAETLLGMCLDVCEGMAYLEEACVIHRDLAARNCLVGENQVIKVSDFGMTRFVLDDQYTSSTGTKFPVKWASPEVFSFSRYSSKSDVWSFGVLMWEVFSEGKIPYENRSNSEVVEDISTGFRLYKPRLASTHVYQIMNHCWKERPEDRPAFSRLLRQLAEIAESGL

p-ITK (Tyr551/Tyr511) = test: Western blot of ITK phosphorylation in PHA-stimulated Jurkat cells; assay type: cell-based, human
Method in brief: (§2)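 Jurkat cells at 0.5 × 10^6 per mL were stimulated with PHA 5 µg per mL in RPMI/10% FCS for 15 min, then given test compound at 10, 2.25 or 0.62 µM for 24 h. Controls were 0.1% DMSO and unstimulated cells. RIPA lysates (30 µg) were run on 10% SDS-PAGE and probed for p-ITK/BTK (Tyr551/Tyr511), ITK, p-ERK1/2 (Thr202/Tyr204), ERK1/2 and GAPDH using fluorescent secondaries. Phospho/total ratios were normalised to GAPDH.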

p-ERK1/2 (Thr202/Tyr204) = test: Western blot of ERK1/2 phosphorylation in PHA-stimulated Jurkat cells; assay type: cell-based, human
Method in brief: as §2

[1] = MTS cytotoxicity assay, statements over groups of cell lines of the panel; assay type: cell-based, human; conditions: human
Method in brief: as §1

[2] = test system: panel of human cell lines; test: as above; assay type: cell-based; conditions: stated together in the text; for IC50 / cytotoxicity in fibroblast cells: non-cancerous fibroblasts (BJ, MRC-5)
Method in brief: as §1

[3] = ITK/BTK null, MTS, 72 h, mean of ≥6 replicates
[4] = Homo sapiens, read-out: IC50 HCT116-p53
[5] = Homo sapiens, U2OS, read-out: IC50 U2OS
[6] = Homo sapiens, Ramos, read-out: IC50 RAMOS
[7] = Homo sapiens, Jurkat, read-out: IC50 Jurkat
[8] = Homo sapiens, CCRF-CEM, read-out: IC50 CCRF-CEM
[9] = Homo sapiens, BJ, read-out: IC50 BJ
[10] = BJ and MRC-5 non-cancerous fibroblast cell lines

Compound	IC50 (A549; Homo sapiens, A549, 72 h)	IC50 (HCT116; Homo sapiens, HCT-116, 72 h)	IC50 (HCT116-p53; [4])	IC50 (U2OS; [5])	IC50 (RAMOS; [6])	IC50 (K562; Homo sapiens, K562, 72 h)	IC50 (Jurkat; [7])	IC50 (CCRF-CEM; [8])	IC50 (BJ; [9])	IC50 (MRC-5; Homo sapiens, MRC5, 72 h)	IC50 / cytotoxicity in fibroblast cells [2]	other results
1-(6-(3,5-difluorophenyl)-3-oxo-2,3-dihydropyridazin-4-yl)-N-(furan-2-ylmethyl)azetidine-3-carboxamide [Compound 22]												IC50 (A549; [3]): > 50 µM; IC50 (HCT116; [3]): 40.3 µM; IC50 (HCT116-p53; read-out: IC50 HCT116-p53, ITK/BTK null, MTS, mean of ≥6 replicates): 41.2 µM; IC50 (U2OS; read-out: IC50 U2OS, ITK/BTK null, MTS, mean of ≥6 replicates): 36.2 µM; IC50 (RAMOS; read-out: IC50 RAMOS, BTK positive, MTS, mean of ≥6 replicates): 22.3 µM; IC50 (K562; BTK positive, MTS, 72 h, mean of ≥6 replicates): 21.4 µM; IC50 (Jurkat; read-out: IC50 Jurkat, ITK positive, MTS, mean of ≥6 replicates): 11.2 µM; IC50 (CCRF-CEM; read-out: IC50 CCRF-CEM, ITK positive, MTS, mean of ≥6 replicates): 18.5 µM; IC50 (BJ; read-out: IC50 BJ, Non-cancer fibroblasts, MTS, mean of ≥6 replicates): > 50 µM; IC50 (MRC-5; Non-cancer fibroblasts, MTS, 72 h, mean of ≥6 replicates): > 50 µM; BTK inhibition (in words) (Recombinant BTK; ADP-Glo, 0–10 µM range): partial BTK inhibition; also recorded: partial activity against BTK; maximal inhibition of BTK (Recombinant BTK; at 10 µM): ≤ 50%; IC50 (Recombinant BTK; read-out: IC50 BTK activity, ADP-Glo, 0–10 µM range): > 10 µM
COc1cc(C)c(Sc2cnc(NC(=O)c3ccc(CNC(C)C(C)(C)C)cc3)s2)cc1C(=O)N1CCN(C(C)=O)CC1 (stereo not drawn) [BMS-509744]												effect in malignant T-cell lines (malignant T-cell lines): induced pro-apoptotic signaling and G2/M cell cycle arrest
O=C(Nc1ccccc1)C1CN(c2cc(-c3cccc(F)c3)n[nH]c2=O)C1 [Compound 9, 1-(6-(3-fluorophenyl)-3-oxo-2,3-dihydropyridazin-4-yl)-N-phenylazetidine-3-carboxamide]	> 50 µM	> 50 µM	> 50 µM	> 50 µM	9.58 µM	> 50 µM	37.6 µM	19.5 µM	> 50 µM	43.2 µM	inactive	IC50 (Recombinant ITK): 870 nM; BTK inhibition (in words) (Recombinant BTK; ADP-Glo, 0–10 µM range): no measurable BTK inhibition; also recorded: no BTK inhibitory effect was observed; also recorded: absence of BTK activity; total ITK level (p-ITK (Tyr551/Tyr511); PHA-stimulated Jurkat cells, 10 µM, 24 h): modest reduction; p-ITK (Tyr551/Tyr511) level (p-ITK (Tyr551/Tyr511); PHA-stimulated Jurkat cells, 10, 2.25, 0.62 µM for 24 h): reduced phosphorylation; also recorded: concentration-dependent decrease; also recorded: concentration-dependent significant reduction; p-ITK/ITK ratio (densitometry) (p-ITK (Tyr551/Tyr511); all concentrations tested, normalized to GAPDH): significant reduction; p-ERK1/2 (Thr202/Tyr204) level (p-ERK1/2 (Thr202/Tyr204); PHA-stimulated Jurkat cells, 10 µM (highest concentration), 24 h): reduced phosphorylation; also recorded: significant decrease; p-ERK/ERK ratio (densitometry) (p-ERK1/2 (Thr202/Tyr204); highest tested concentration, normalized to GAPDH): significant decrease; IC50 at 72 h [1, 10]: > 50 µM; IC50 / cytotoxicity in non-ITK/BTK (ITK-null) cancer lines ([2]; A549, HCT116, HCT116-p53, U2OS): inactive
O=C(NCC(F)(F)F)C1CN(c2cc(-c3ccc(Cl)cc3)n[nH]c2=O)C1 [Compound 38, 1-(6-(4-chlorophenyl)-3-oxo-2,3-dihydropyridazin-4-yl)-N-(2,2,2-trifluoroethyl)azetidine-3-carboxamide]	> 50 µM	> 50 µM	> 50 µM	> 50 µM	> 50 µM	> 50 µM	44.9 µM	29.9 µM	> 50 µM	> 50 µM	No significant cytotoxicity	
O=C(NCC(F)(F)F)C1CN(c2cc(-c3ccc(F)cc3F)n[nH]c2=O)C1 [Compound 39, 1-(6-(2,4-difluorophenyl)-3-oxo-2,3-dihydropyridazin-4-yl)-N-(2,2,2-trifluoroethyl)azetidine-3-carboxamide]	> 50 µM	> 50 µM	> 50 µM	> 50 µM	> 50 µM	> 50 µM	> 50 µM	26.8 µM	> 50 µM	> 50 µM	No significant cytotoxicity	
O=C(c1ccc(F)cc1)C1CN(c2cc(-c3ccncc3)n[nH]c2=O)C1 [Compound 52, 4-(3-(4-fluorobenzoyl)azetidin-1-yl)-6-(pyridin-4-yl)pyridazin-3(2H)-one]	> 50 µM	> 50 µM	> 50 µM	> 50 µM	13.2 µM	> 50 µM	20.7 µM	> 50 µM	> 50 µM	> 50 µM		IC50 at 72 h ([1]; A549, HCT116, HCT116-p53 and U2OS ITK-null cancer cell lines): > 50 µM; IC50 at 72 h [1, 10]: > 50 µM
C=CC(=O)N1CCC[C@@H](n2nc(-c3ccc(Oc4ccccc4)cc3)c3c(N)ncnc32)C1 [ibrutinib, reference compound]												inhibition of ITK activity (assay validation) (Recombinant ITK; ibrutinib 100 µM, vs. DMSO control): significant inhibition
